In ChEMBL document CHEMBL6120953, “Targeting Plasmodium falciparum IspD in the Methyl-d-erythritol Phosphate Pathway: Urea-Based Compounds with Nanomolar Potency on Target and Low-Micromolar Whole-Cell Activity” (J Med Chem, 2024):
Activity calls are given as the source filed them. The rule behind the calls is not given here.

Tests used:
Plasmodium falciparum [1] = assay: Uncompetitive inhibition of Plasmodium falciparum IspD at 19.5 to 625 uM in presence of MEP by lineweaver-burk plot analysis; settings: dose 19.5-625 µM
Outline: (§1)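 LC-MS IspD assay without coupling enzymes: 0.1 μM PfIspD, 2.0 mM MgCl2 in 100 mM Tris-HCl pH 7.6, 1 mM DTT, preincubated with inhibitor 10 min at 37 °C. One substrate varied 0–500 μM with the other at 500 μM; 40 min at 37 °C, heat-stopped at 95 °C. CDP-ME product quantified by HILIC LC-MS/MS with internal standard; Lineweaver–Burk plots.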

Plasmodium falciparum [2] = assay: Non-competitive inhibition of Plasmodium falciparum IspD at 19.5 to 625 uM in presence of CTP by lineweaver-burk plot analysis; settings: dose 19.5-625 µM; outline: as §1

inhibition (Plasmodium falciparum [1]): Active
inhibition (Plasmodium falciparum [2]): Active
Compound: N#Cc1ccc(NC(=O)Nc2cccc(S(=O)(=O)N3CCCC3)c2)cc1
